Experiments:
[1] = target: Matrix metalloproteinase-9 (Homo sapiens) (UniProt P14780); test: Inhibition of MMP9 (unknown origin) using Mca-PLGLDpaAR as substrate at 5 uM preincubated with enzyme for 2 hrs followed by incubation with substrate for 15 mins by fluorescence based analysis relative to control
[2] = target: Focal adhesion kinase 1 (Homo sapiens) (UniProt Q05397); test: Inhibition of FAK (unknown origin) using poly (Glu, Tyr) as substrate at 5 uM incubated for 40 mins in presence of 10 uM ATP by kiase-Glo luminescence assay relative to control
Sequence of Focal adhesion kinase 1 (Homo sapiens) (Q05397 2-1052 limits assumed): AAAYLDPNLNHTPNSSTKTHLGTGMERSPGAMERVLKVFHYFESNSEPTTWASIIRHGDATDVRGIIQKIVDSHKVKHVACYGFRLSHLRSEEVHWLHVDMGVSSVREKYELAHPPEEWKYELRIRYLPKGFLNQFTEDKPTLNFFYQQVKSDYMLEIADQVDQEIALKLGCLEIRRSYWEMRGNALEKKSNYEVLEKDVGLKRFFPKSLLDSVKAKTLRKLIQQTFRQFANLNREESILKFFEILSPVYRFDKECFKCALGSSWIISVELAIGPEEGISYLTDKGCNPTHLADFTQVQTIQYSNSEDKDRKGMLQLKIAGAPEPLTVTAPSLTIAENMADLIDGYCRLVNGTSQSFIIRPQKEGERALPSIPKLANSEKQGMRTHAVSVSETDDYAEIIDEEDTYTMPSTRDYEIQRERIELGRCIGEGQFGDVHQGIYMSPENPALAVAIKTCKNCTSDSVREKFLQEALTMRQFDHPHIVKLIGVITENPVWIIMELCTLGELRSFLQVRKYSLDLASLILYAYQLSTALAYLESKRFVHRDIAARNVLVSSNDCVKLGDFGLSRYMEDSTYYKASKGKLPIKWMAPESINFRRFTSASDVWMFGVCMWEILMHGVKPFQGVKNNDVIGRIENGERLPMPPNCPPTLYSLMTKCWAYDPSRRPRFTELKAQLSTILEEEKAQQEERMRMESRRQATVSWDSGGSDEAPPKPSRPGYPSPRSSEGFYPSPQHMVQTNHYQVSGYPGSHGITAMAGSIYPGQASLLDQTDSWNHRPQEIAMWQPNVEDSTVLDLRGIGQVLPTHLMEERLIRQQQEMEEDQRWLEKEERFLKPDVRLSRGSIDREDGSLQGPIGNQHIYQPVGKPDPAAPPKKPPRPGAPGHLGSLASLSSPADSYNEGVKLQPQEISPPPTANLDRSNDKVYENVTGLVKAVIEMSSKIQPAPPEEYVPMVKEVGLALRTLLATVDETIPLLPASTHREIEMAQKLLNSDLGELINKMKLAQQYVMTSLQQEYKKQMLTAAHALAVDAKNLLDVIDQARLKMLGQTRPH

SK-HEP1 = test: Antiproliferative activity against human SKHEP1 cells assessed as reduction in cell viability incubated for 72 hrs by CCK8 assay; assay type: functional, cell-based; conditions: SK-HEP1, 72 h
HCT-116 [3] = test: Cell cycle arrest in human HCT116 cells assessed as accumulation in G2 phase at 12 nM incubated for 24 hrs by propidium iodide staining based flow cytometry (reference value: 12.52 %); assay type: functional
HCT-116 [4] = test: Induction of apoptosis in human HCT116 cells at 1 uM incubated for 24 hrs by annexin V-FITC and propidium iodide staining based flow cytometry (reference value: 0.86 %); assay type: functional
[5] = target: Histone-lysine N-methyltransferase EZH2 (Homo sapiens) (UniProt Q15910); test: Inhibition of EZH2 (unknown origin) using plate-coated histone as substrate at 5 uM incubated for 90 mins in presence of 5 uM SAM by AlphaScreen assay relative to control
Sequence of Histone-lysine N-methyltransferase EZH2 (Homo sapiens) (Q15910 whole entry, looked up): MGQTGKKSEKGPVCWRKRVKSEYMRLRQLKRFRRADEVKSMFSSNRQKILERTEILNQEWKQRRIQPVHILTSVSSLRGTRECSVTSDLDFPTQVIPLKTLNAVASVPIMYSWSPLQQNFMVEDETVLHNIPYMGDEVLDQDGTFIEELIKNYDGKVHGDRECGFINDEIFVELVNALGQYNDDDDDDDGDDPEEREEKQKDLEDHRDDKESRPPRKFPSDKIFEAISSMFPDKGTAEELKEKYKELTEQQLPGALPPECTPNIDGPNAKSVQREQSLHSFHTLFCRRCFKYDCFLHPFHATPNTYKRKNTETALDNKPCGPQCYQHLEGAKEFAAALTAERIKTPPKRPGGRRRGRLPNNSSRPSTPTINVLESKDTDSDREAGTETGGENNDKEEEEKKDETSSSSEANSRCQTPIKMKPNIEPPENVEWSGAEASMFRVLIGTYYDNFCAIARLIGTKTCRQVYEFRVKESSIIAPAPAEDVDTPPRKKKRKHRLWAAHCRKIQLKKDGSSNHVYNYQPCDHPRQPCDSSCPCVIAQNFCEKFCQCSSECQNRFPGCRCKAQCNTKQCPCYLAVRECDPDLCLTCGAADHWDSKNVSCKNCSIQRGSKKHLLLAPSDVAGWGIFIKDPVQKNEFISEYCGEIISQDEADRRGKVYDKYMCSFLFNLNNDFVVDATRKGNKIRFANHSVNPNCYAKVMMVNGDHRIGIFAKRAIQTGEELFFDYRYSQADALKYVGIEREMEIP

[6] = target: Protein mono-ADP-ribosyltransferase PARP15 (Homo sapiens) (UniProt Q460N3); test: Inhibition of PARP15 (unknown origin) using biotin-NAD+, NAD+ and sIDNA as substrate at 5 uM incubated for 1 hr by ELISA relative to control
[7] = target: CDK4/Cyclin D3 (Homo sapiens) (UniProt P11802+P30281); test: Inhibition of CDK4/Cyclin D3 (unknown origin) using Rb as substrate at 5 uM incubated for 40 mins in presence of 10 uM ATP by kinase-Glo luminescence assay relative to control; assay type: protein-complex assay
K562 = test: Antiproliferative activity against human K562 cells assessed as reduction in cell viability incubated for 72 hrs by CCK8 assay; assay type: functional, cell-based; conditions: K562, 72 h
HCT-116 [8] = test: Cell cycle arrest in human HCT116 cells assessed as accumulation in S phase at 36 nM incubated for 24 hrs by propidium iodide staining based flow cytometry (reference value: 42.31 %); assay type: functional
BEL-7404 tumor cell line = test: Antiproliferative activity against human Bel7404 cells assessed as reduction in cell viability incubated for 72 hrs by CCK8 assay; assay type: functional, cell-based; conditions: BEL-7404, 72 h
[9] = target: CDK9/cyclin T1 (Homo sapiens) (UniProt O60563+P50750); test: Inhibition of CDK9/Cyclin T1 (unknown origin) using PDKtide as substrate at 5 uM incubated for 40 mins in presence of 10 uM ATP by kinase-Glo luminescence assay relative to control; assay type: protein-complex assay
[10] = target: NAD-dependent protein deacetylase sirtuin-1 (Homo sapiens) (UniProt Q96EB6); test: Inhibition of N-terminal His tagged recombinant human SIRT1 (193 to end residues) expressed in baculovirus infected Sf9 cells using HDAC substrate 1 as substrate at 5 uM incubated for 30 mins by fluorescence based analysis relative to control
[11] = target: Histone-lysine N-methyltransferase EHMT2 (Homo sapiens) (UniProt Q96KQ7); test: Inhibition of N-terminal GST-tagged recombinant human G9a (785 to 1210 residues) expressed in Escherichia coli cells using biotinylated histone H3 peptide as substrate at 5 uM incubated for 90 mins in presence of 1 uM SAM by AlphaScreen assay relative to control
Sequence of Histone-lysine N-methyltransferase EHMT2 (Homo sapiens) (Q96KQ7 whole entry, the tested form may be a part): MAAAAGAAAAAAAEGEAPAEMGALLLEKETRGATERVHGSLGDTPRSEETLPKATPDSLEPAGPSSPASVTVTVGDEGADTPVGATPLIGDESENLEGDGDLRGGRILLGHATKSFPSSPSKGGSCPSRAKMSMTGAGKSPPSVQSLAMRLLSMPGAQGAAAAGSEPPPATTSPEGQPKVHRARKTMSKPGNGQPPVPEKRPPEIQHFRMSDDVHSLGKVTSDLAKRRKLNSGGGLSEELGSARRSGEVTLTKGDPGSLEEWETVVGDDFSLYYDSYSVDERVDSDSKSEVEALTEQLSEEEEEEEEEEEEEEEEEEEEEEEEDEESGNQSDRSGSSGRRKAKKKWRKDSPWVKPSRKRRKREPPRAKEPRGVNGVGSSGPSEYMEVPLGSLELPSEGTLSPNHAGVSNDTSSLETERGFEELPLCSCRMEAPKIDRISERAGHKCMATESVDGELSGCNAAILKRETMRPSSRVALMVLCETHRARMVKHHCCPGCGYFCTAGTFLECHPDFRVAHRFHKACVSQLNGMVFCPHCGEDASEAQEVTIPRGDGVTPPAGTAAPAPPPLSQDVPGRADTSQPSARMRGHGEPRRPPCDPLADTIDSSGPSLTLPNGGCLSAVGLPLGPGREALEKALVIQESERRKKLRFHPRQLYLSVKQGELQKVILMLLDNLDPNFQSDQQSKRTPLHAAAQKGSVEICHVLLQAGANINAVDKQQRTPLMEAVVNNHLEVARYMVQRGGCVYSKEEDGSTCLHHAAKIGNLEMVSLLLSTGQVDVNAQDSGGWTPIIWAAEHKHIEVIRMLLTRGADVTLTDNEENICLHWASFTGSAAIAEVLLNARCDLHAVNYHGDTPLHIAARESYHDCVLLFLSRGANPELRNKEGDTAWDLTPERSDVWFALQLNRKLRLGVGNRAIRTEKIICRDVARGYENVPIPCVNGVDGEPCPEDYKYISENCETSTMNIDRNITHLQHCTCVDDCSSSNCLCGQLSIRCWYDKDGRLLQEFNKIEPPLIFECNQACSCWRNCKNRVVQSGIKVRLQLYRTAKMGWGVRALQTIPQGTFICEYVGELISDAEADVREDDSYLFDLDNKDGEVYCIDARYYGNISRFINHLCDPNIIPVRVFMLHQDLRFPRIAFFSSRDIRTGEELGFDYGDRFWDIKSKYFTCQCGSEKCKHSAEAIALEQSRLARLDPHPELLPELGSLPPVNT

HCT-116 [12] = test: Antitumor activity against human HCT116 cells xenografted in mouse assessed as reduction in tumor growth at 4 mg/kg, ip bid for 21 days administration starting from 10 days after tumor cell implantation measured every 2 or 4 days till the end of the treatment period relative to control; assay type: functional; conditions: HCT-116, ip, read-out: TGI
Procedure, shortened: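 HCT116 xenografts in nude mice; intraperitoneal dosing on 21 consecutive days; tumour growth inhibition (TGI) versus untreated control, with body weight recorded. n = 6 mice per group; mean ± SEM; significance by Student's t test versus control.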

[13] = target: Poly [ADP-ribose] polymerase tankyrase-2 (Homo sapiens) (UniProt Q9H2K2); test: Inhibition of TNKS2 (unknown origin) using biotin-NAD+, NAD+ and sIDNA as substrate at 5 uM incubated for 1 hr by ELISA relative to control
[14] = target: Tyrosine-protein kinase ABL1 (Homo sapiens) (UniProt P00519); test: Inhibition of Abl (unknown origin) using Abltide as substrate at 5 uM incubated for 40 mins in presence of 10 uM ATP by kiase-Glo luminescence assay relative to control
[15] = target: PI3-kinase p110-alpha/p85-alpha (Homo sapiens) (UniProt P27986+P42336); test: Inhibition of PI3K p110alpha/p85alpha (unknown origin) using PI3K lipid as substrate at 5 uM incubated for 40 mins in presence of 2.5 uM ATP by kinase-Glo luminescence assay relative to control; assay type: protein-complex assay
Homo sapiens [16] = organism: Homo sapiens; test: Inhibition of PDE4A1A (unknown origin) using FAM-cAMP as substrate at 5 uM incubated for 1 hr by fluorescence polarization assay relative to control
[17] = target: Tyrosine-protein phosphatase non-receptor type 11 (Homo sapiens) (UniProt Q06124); test: Inhibition of SHP2 (unknown origin) using DiFMUP as substrate at 5 uM incubated for 30 mins by fluorescence based analysis
Sequence of Tyrosine-protein phosphatase non-receptor type 11 (Homo sapiens) (Q06124 whole entry): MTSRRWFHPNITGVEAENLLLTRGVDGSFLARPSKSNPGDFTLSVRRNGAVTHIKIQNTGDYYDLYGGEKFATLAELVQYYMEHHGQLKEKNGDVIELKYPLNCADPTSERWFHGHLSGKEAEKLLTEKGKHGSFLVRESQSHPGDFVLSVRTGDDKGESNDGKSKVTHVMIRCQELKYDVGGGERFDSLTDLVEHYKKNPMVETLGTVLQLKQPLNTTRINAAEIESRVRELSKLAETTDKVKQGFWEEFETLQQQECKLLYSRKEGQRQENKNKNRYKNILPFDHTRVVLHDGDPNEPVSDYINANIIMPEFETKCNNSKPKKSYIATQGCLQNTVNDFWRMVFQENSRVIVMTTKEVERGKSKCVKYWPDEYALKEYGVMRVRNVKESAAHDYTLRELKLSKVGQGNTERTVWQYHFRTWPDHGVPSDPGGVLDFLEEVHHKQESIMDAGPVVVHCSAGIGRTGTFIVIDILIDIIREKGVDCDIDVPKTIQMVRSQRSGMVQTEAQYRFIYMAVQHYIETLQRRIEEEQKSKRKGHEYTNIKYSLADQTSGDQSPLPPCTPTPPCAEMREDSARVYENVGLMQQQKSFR

[18] = target: 72 kDa type IV collagenase (Homo sapiens) (UniProt P08253); test: Inhibition of MMP2 (unknown origin) using Mca-PLGLDpaAR as substrate at 5 uM preincubated with enzyme for 2 hrs followed by incubation with substrate for 15 mins by fluorescence based analysis relative to control
Sequence of 72 kDa type IV collagenase (Homo sapiens) (P08253 110-660 limits assumed): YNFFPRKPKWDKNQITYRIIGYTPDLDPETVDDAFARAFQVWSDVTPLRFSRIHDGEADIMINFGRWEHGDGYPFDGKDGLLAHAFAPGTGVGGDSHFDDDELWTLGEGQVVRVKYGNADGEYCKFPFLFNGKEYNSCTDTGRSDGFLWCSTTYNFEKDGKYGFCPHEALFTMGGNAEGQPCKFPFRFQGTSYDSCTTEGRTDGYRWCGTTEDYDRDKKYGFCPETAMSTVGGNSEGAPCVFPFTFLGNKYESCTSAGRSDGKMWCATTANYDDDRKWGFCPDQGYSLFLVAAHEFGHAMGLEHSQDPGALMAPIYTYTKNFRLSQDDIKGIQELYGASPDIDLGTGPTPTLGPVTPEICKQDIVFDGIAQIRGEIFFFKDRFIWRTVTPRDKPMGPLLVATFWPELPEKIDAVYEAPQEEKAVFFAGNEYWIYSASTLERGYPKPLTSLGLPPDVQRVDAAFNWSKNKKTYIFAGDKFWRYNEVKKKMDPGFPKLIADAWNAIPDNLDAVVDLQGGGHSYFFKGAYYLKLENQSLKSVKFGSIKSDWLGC

HCT-116 [19] = test: Cell cycle arrest in human HCT116 cells assessed as accumulation in G1 phase at 4 nM incubated for 24 hrs by propidium iodide staining based flow cytometry (reference value: 45.18 %); assay type: functional
HCT-116 [20] = test: Induction of apoptosis in human HCT116 cells at 0.20 uM incubated for 24 hrs by annexin V-FITC and propidium iodide staining based flow cytometry (reference value: 0.86 %); assay type: functional
[21] = target: Histone deacetylase 3/Nuclear receptor corepressor 2 (HDAC3/NCoR2) (Homo sapiens) (UniProt O15379+Q9Y618); test: Inhibition of C-terminal His-tagged recombinant human HDAC3 (1 to 428 residues)/N-terminal GST-tagged recombinat human NCoR2 (395 to 489 residues) co-expressed in baculovirus infected Sf9 cells using histone peptide 3 as substrate at 5 uM incubated for 30 mins by fluorescence analysis
Homo sapiens [22] = organism: Homo sapiens; test: Inhibition of PDE4D7 (unknown origin) using FAM-cAMP as substrate at 5 uM incubated for 1 hr by fluorescence polarization assay relative to control
[23] = target: Poly [ADP-ribose] polymerase tankyrase-1 (Homo sapiens) (UniProt O95271); test: Inhibition of TNKS1 (unknown origin) using biotin-NAD+, NAD+ and sIDNA as substrate at 5 uM incubated for 1 hr by ELISA relative to control

Sequence of Matrix metalloproteinase-9 (Homo sapiens) (P14780 whole entry): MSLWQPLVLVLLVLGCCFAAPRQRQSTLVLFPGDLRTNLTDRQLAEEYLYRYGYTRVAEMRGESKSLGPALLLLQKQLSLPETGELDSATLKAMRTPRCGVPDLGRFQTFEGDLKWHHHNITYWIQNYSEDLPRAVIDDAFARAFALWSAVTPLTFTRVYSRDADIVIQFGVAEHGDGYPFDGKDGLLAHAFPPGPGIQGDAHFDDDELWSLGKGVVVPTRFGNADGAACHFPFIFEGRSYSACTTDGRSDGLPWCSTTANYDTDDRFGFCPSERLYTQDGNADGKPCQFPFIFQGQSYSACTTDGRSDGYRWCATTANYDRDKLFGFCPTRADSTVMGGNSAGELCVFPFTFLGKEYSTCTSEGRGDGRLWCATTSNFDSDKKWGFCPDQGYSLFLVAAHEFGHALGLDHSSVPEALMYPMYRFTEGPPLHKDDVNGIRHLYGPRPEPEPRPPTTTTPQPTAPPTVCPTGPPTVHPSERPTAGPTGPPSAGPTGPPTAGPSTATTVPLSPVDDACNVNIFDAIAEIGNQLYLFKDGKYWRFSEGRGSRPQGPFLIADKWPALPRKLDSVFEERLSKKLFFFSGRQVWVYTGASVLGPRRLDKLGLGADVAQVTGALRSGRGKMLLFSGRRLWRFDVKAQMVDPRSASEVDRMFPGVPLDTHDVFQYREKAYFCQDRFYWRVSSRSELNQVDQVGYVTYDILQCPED

COc1ccc2c(c1)cc1n2CCN2C(=O)c3cc(F)ccc3N(C)C12 (stereo unspecified)
inhibition [1]: < 20% | inhibition [2]: < 20% | IC50 (SK-HEP1): 1300 nM | Activity (HCT-116 [3]): 35.49% | Activity (HCT-116 [4]): 52% | inhibition [5]: < 20% | inhibition [6]: < 20% | inhibition [7]: < 20% | IC50 (K562): < 3 nM | Activity (HCT-116 [8]): 14.85% | IC50 (BEL-7404 tumor cell line): 100 nM | inhibition [9]: < 20% | inhibition [10]: < 20% | inhibition [11]: < 20% | inhibition in vivo at 4 mg/kg (HCT-116 [12]): 37% | inhibition [13]: < 20% | inhibition [14]: < 20% | inhibition [15]: < 20% | inhibition (Homo sapiens [16]): < 20% | inhibition [17]: < 20% | inhibition [18]: < 20% | Activity (HCT-116 [19]): 43.01% | Activity (HCT-116 [20]): 45.97% | inhibition [21]: < 20% | inhibition (Homo sapiens [22]): < 20% | inhibition [23]: < 20%

Source: ChEMBL document CHEMBL4376872, “Scaffold Hopping of Natural Product Evodiamine: Discovery of a Novel Antitumor Scaffold with Excellent Potency against Colon Cancer” (J Med Chem, 2020)
